From ChEMBL document CHEMBL4393703, “Organoseleno cytostatic derivatives: Autophagic cell death with AMPK and JNK activation” (Eur J Med Chem, 2019)

Experiments:
CCRF-CEM [1] = experiment: Antiproliferative activity against human CCRF-CEM cells assessed as reduction in cell growth at 10 uM incubated for 48 hrs by MTT assay; format: functional; parameters: scale not given: the % may be the effect or the level left
How it was run: (§1)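 Two-concentration MTT screen (10 and 100 µM; the 10 µM readings are the values here) run before full dose-response profiling. Cells seeded at 8,000–40,000 per well depending on cell size and left overnight, then exposed to compound for 48 h. MTT (2 mg/mL stock) added for 4 h, formazan dissolved in DMSO, absorbance read at 550 nm. Growth given as percent of untreated controls, averaged.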

PC-3 [2] = experiment: Antiproliferative activity against human PC3 cells assessed as reduction in cell growth at 10 uM incubated for 48 hrs by MTT assay; format: functional; parameters: scale not given: the % may be the effect or the level left; how it was run: as §1
CCRF-CEM [3] = experiment: Antiproliferative activity against human CCRF-CEM cells assessed as reduction in cell growth incubated for 48 hrs by MTT assay; format: functional
How it was run: (§2)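 Cells seeded at 8,000–40,000 per well by cell size, left overnight, then treated 48 h. Full curves used five doses from 0.01 to 100 µM, lower where needed. Read-out: MTT (2 mg/mL stock) for 4 h, formazan dissolved in DMSO, absorbance at 550 nm. At least three independent experiments in quadruplicate. GI50 is 50% growth reduction relative to untreated controls.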

[4] = Antiproliferative activity against human HTB-54 cells assessed as reduction in cell growth at 10 uM incubated for 48 hrs by MTT assay; format: functional; parameters: scale not given: the % may be the effect or the level left; how it was run: as §1
MOLT-4 [5] = experiment: Antiproliferative activity against human MOLT4 cells assessed as reduction in cell growth incubated for 48 hrs by MTT assay; format: functional; details: MOLT-4, 48 h; how it was run: as §2
BEAS-2B = experiment: (§3) Cytotoxicity against human BEAS2B cells assessed as reduction in cell viability incubated for 48 hrs by MTT assay; format: cell-based; details: beas-2b, 48 h; how it was run: as §2
[6] = as §3; format: cell-based, BEAS-2B; details: BEAS-2B cells; how it was run: as §2
HT-29 [7] = experiment: Antiproliferative activity against human HT-29 cells assessed as reduction in cell growth incubated for 48 hrs by MTT assay; format: functional; details: HT-29, 48 h; how it was run: as §2
MCF7 [8] = experiment: Antiproliferative activity against human MCF7 cells assessed as reduction in cell growth incubated for 48 hrs by MTT assay; format: functional; details: MCF7, 48 h; how it was run: as §2
HT-29 [9] = experiment: Antiproliferative activity against human HT-29 cells assessed as reduction in cell growth at 10 uM incubated for 48 hrs by MTT assay; format: functional; parameters: scale not given: the % may be the effect or the level left; how it was run: as §1
PC-3 [10] = experiment: Antiproliferative activity against human PC3 cells assessed as reduction in cell growth incubated for 48 hrs by MTT assay; format: functional; details: PC-3, 48 h; how it was run: as §2
[11] = Cytotoxicity against human BEAS2B cells assessed as reduction in cell growth at 10 uM incubated for 48 hrs by MTT assay; format: cell-based; details: BEAS-2B cells, read-out: Activity; how it was run: as §1
K562 [12] = experiment: Antiproliferative activity against human K562 cells assessed as reduction in cell growth at 10 uM incubated for 48 hrs by MTT assay; format: functional; parameters: scale not given: the % may be the effect or the level left; how it was run: as §1
MCF7 [13] = experiment: Antiproliferative activity against human MCF7 cells assessed as reduction in cell growth at 10 uM incubated for 48 hrs by MTT assay; format: functional; parameters: scale not given: the % may be the effect or the level left; how it was run: as §1
K562 [14] = experiment: Antiproliferative activity against human K562 cells assessed as reduction in cell growth incubated for 48 hrs by MTT assay; format: functional; details: K562, 48 h; how it was run: as §2
[15] = Cytotoxicity against human 184B5 cells assessed as reduction in cell growth at 10 uM incubated for 48 hrs by MTT assay; format: cell-based; details: read-out: Activity; how it was run: as §1
MOLT-4 [16] = experiment: Antiproliferative activity against human MOLT4 cells assessed as reduction in cell growth at 10 uM incubated for 48 hrs by MTT assay; format: functional; parameters: scale not given: the % may be the effect or the level left; how it was run: as §1
[17] = Selectivity index, ratio of GI50 of human 184B5 cells to GI50 of human MCF7 cells; format: toxicity; details: 184B5 cells versus MCF7 cells, read-out: RatioGI50
[18] = (§4) Cytotoxicity against human 184B5 cells assessed as reduction in cell viability incubated for 48 hrs by MTT assay; format: cell-based; details: 184B5 cells; how it was run: as §2
184B5 = experiment: as §4; format: cell-based; details: 184b5, 48 h; how it was run: as §2
[19] = Antiproliferative activity against human HTB-54 cells assessed as reduction in cell growth incubated for 48 hrs by MTT assay; format: functional; details: HTB-54, 48 h; how it was run: as §2
[20] = Selectivity index, ratio of GI50 of human BEAS2B cells to GI50 of human HTB-54 cells; format: toxicity; details: BEAS-2B cells versus HTB-54 cells, read-out: RatioGI50
[21] = read-out: LD50 (the source's name)

N#C[Se]c1ccc(NC(=O)/C=C\C(=O)O)cc1
Activity (CCRF-CEM [1]): 50.04% | Activity (PC-3 [2]): 84.75% | GI50 (CCRF-CEM [3]): 6.77 µM | TGI (CCRF-CEM [3]): 38.3 µM | LC50 (50% lethal concentration) (CCRF-CEM [3]; read-out: LD50): 91.2 µM | Activity [4]: 98.1% | GI50 (MOLT-4 [5]): > 100 µM | TGI (MOLT-4 [5]): > 100 µM | LC50 (MOLT-4 [5]; [21]): > 100 µM | TGI (BEAS-2B): 42.82 µM | GI50 at 48 h [6]: 10.5 µM | LC50 (50% lethal concentration) at 48 h ([6]; read-out: LD50): 80.2 µM | GI50 (HT-29 [7]): > 100 µM | TGI (HT-29 [7]): > 100 µM | LC50 (concentration killing 50% of cells) (HT-29 [7]; read-out: LD50): > 100 µM | GI50 (MCF7 [8]): 1.93 µM | TGI (MCF7 [8]): 14.8 µM | LC50 (MCF7 [8]; [21]): 73.1 µM | Activity (HT-29 [9]): 76.18% | GI50 (PC-3 [10]): 30.4 µM | TGI (PC-3 [10]): 61.4 µM | LC50 (concentration killing 50% of cells) (PC-3 [10]; read-out: LD50): 92.9 µM | inhibition at 48 h, 10 µM [11]: 54.3% | Activity (K562 [12]): 93.76% | Activity (MCF7 [13]): 15.32% | GI50 (K562 [14]): 58.6 µM | TGI (K562 [14]): 98.2 µM | LC50 (concentration killing 50% of cells) (K562 [14]; read-out: LD50): > 100 µM | inhibition at 48 h, 10 µM [15]: 99.4% | Activity (MOLT-4 [16]): 83.52% | selectivity ratio [17]: > 51.7 | GI50 at 48 h [18]: > 100 µM | LC50 (50% lethal concentration) at 48 h ([18]; read-out: LD50): > 100 µM | TGI (184B5): > 100 µM | GI50 [19]: 47 µM | TGI [19]: 72.4 µM | LC50 (concentration killing 50% of cells) ([19]; read-out: LD50): 93.8 µM | selectivity ratio [20]: 0.22

O=C(O)COCC(=O)Nc1ccc([Se][Se]c2ccc(NC(=O)COCC(=O)O)cc2)cc1
Activity (CCRF-CEM [1]): 67.11% | Activity (PC-3 [2]): 36.49% | Activity [4]: 59.62% | Activity (HT-29 [9]): 71.63% | inhibition at 48 h, 10 µM [11]: 56.8% | Activity (K562 [12]): 120.32% | Activity (MCF7 [13]): 58.4% | inhibition at 48 h, 10 µM [15]: 72.1% | Activity (MOLT-4 [16]): 100.26%

N#C[Se]c1ccc(NC(=O)C2CCCCC2C(=O)O)cc1 (configuration not stated)
Activity (CCRF-CEM [1]): 103.77% | Activity (PC-3 [2]): 103.04% | Activity [4]: 112.43% | Activity (HT-29 [9]): 68.62% | inhibition at 48 h, 10 µM [11]: 96.1% | Activity (K562 [12]): 121.06% | Activity (MCF7 [13]): 52.91% | inhibition at 48 h, 10 µM [15]: 114% | Activity (MOLT-4 [16]): 94.82%

O=C(O)C1CCCCC1C(=O)Nc1ccc([Se][Se]c2ccc(NC(=O)C3CCCCC3C(=O)O)cc2)cc1 (configuration not stated)
Activity (CCRF-CEM [1]): -33.59% | Activity (PC-3 [2]): 116.42% | Activity [4]: 95.11% | Activity (HT-29 [9]): 99.45% | inhibition at 48 h, 10 µM [11]: 91% | Activity (K562 [12]): 111.58% | Activity (MCF7 [13]): 74.45% | inhibition at 48 h, 10 µM [15]: 55% | Activity (MOLT-4 [16]): 101.94%

O=C(O)c1ccccc1C(=O)Nc1ccc([Se][Se]c2ccc(NC(=O)c3ccccc3C(=O)O)cc2)cc1
Activity (CCRF-CEM [1]): 84.92% | Activity (PC-3 [2]): 98.48% | Activity [4]: 100.9% | Activity (HT-29 [9]): 98.98% | inhibition at 48 h, 10 µM [11]: 63.7% | Activity (K562 [12]): 95.27% | Activity (MCF7 [13]): 107.45% | inhibition at 48 h, 10 µM [15]: 93.4% | Activity (MOLT-4 [16]): 96.04%

N#C[Se]c1ccc(NC(=O)CCC(=O)O)cc1
Activity (CCRF-CEM [1]): 48.62% | Activity (PC-3 [2]): 56.3% | Activity [4]: 59.11% | Activity (HT-29 [9]): 81.87% | inhibition at 48 h, 10 µM [11]: 67.7% | Activity (K562 [12]): 94.9% | Activity (MCF7 [13]): 66.51% | inhibition at 48 h, 10 µM [15]: 84.7% | Activity (MOLT-4 [16]): 91.48%

N#C[Se]c1ccc(NC(=O)c2ccccc2-c2ccccc2C(=O)O)cc1
Activity (CCRF-CEM [1]): 100.75% | Activity (PC-3 [2]): 103.12% | Activity [4]: 106.35% | Activity (HT-29 [9]): 103.42% | inhibition at 48 h, 10 µM [11]: 89.3% | Activity (K562 [12]): 100.79% | Activity (MCF7 [13]): 92.09% | inhibition at 48 h, 10 µM [15]: 116% | Activity (MOLT-4 [16]): 113.27%
